Measurements as given in ChEMBL document CHEMBL1125128, “(1R,3S)-1-(aminomethyl)-3,4-dihydro-5,6-dihydroxy-3-phenyl-1H-2-benzopyran: a potent and selective D1 agonist” (J Med Chem, 1990).
Where “and” joins values, the source holds several entries; their conditions need not be identical. Identical values can stand only once.

Assays:
[1] = target: D(2) dopamine receptor (Rattus norvegicus) (UniProt P61169); assay: Percent intrinsic activity was determined by measuring the formation of cAMP on Dopamine receptor D2 in vitro in rat intermediate lobe; format: functional
D(2) dopamine receptor [2] = target: T1, D(2) dopamine receptor (Rattus norvegicus, UniProt P61169); assay: Binding affinity was determined by measuring the ability to displace [125I]N-(p-aminophenethyl)-spiroperidol from Dopamine receptor D2 in rat caudate (in vitro)
How it was run: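 Homogenized rat caudate was the tissue, and [¹²⁵I]-N-(p-aminophenethyl)spiroperidol was the radioligand displaced. Values are means with the SEM range.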

D(2) dopamine receptor [3] = target: T1, D(2) dopamine receptor; assay: Formation of cAMP on Dopamine receptor D2 in vitro in rat intermediate lobe; format: functional
D(1A) dopamine receptor = D(1A) dopamine receptor (Rattus norvegicus, UniProt P18901); assay: Binding affinity was determined by measuring the ability to displace [125I]SCH-23982 from Dopamine receptor D1 in rat caudate (in vitro)
How it was run: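 Homogenized rat caudate was used as the tissue source. [¹²⁵I]SCH23982 was the displaced radioligand, and affinity was expressed as Ki. Values are means with the SEM range.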

Sequence of D(2) dopamine receptor (Rattus norvegicus) (P61169 whole entry): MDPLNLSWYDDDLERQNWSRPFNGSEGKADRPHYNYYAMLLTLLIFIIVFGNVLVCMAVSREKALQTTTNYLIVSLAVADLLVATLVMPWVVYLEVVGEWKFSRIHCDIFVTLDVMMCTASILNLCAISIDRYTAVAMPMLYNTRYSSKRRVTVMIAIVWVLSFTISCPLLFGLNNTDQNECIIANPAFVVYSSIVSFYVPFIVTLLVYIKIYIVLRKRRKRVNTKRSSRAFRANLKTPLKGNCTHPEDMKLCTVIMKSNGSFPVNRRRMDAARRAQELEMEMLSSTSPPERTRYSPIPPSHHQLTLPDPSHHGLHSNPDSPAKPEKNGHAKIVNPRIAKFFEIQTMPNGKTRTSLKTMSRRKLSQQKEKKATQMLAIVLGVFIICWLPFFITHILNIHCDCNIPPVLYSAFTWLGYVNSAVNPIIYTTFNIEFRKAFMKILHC
T1 sequence (P61169 whole entry): as above
Sequence of D(1A) dopamine receptor (P18901 whole entry): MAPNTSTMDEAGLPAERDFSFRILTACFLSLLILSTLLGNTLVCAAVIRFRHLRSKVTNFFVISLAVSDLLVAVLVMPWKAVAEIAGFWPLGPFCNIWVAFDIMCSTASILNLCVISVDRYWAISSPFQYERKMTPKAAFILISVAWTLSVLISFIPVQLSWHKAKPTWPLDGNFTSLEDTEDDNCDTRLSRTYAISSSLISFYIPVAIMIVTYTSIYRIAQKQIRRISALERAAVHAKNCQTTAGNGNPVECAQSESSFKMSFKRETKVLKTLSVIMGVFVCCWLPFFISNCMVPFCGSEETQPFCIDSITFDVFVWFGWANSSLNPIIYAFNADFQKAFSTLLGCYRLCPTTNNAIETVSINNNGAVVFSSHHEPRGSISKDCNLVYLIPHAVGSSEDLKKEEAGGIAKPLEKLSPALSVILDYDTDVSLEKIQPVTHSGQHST

IA [1] | Ki (D(2) dopamine receptor [2]) | EC50 (D(2) dopamine receptor [3]) | Ki (D(1A) dopamine receptor) [nM] | SMILES
101% and 98% |  |  |  | NC[C@@H]1O[C@H](c2ccccc2)Cc2c1ccc(O)c2O (stereo in doubt; form 1) [listing 1 of 2 here]
 | 776 nM and 807 nM | 3910 nM and 10200 nM |  | NC[C@@H]1O[C@H](c2ccccc2)Cc2c1ccc(O)c2O (stereo in doubt; form 1) [listing 2 of 2 here]
 | 807 nM and 776 nM | 10200 nM and 3910 nM |  | NC[C@@H]1O[C@H](c2ccccc2)Cc2c1ccc(O)c2O (stereo in doubt; form 2) [listing 2 of 2 here]

The remaining lines, values behind:

SMILES | IA [1] | Ki (D(2) dopamine receptor [2]) | EC50 (D(2) dopamine receptor [3]) | Ki (D(1A) dopamine receptor) [nM]
NCC1OCCc2c1ccc(O)c2O (stereo not given) [listing 1 of 3 here] | 96% |  |  | 
NC[C@@H]1O[C@H](c2ccccc2)Cc2c1ccc(O)c2O (stereo in doubt; form 2) [listing 1 of 2 here] | 98% and 101% |  |  | 
NC[C@H]1O[C@@H](c2ccccc2)Cc2c1ccc(O)c2O |  | > 10000 nM | > 10000 nM | 
NCC1OCCc2c1ccc(O)c2O (stereo not given) [listing 2 of 3 here] |  | 4610 nM | 2850 nM | 1030
NCC1OCCc2c1ccc(O)c2O (stereo not given) [listing 3 of 3 here] |  | 4610 nM | 2850 nM | 1030
